We go through eight molecules from ChEMBL document CHEMBL1147738, “Potent and selective mitogen-activated protein kinase kinase (MEK) 1,2 inhibitors. 1. 4-(4-bromo-2-fluorophenylamino)-1- methylpyridin-2(1H)-ones” (J Med Chem, 2006).

The subject of data set [1] is Rattus norvegicus. In words: AUC in rat at 10 mg/kg, po. The note with it: in vivo. Also noted: dose 10 mg/kg, route oral. It is filed as ADME, organism-based, Sprague-Dawley, Plasma. The procedure, abridged: (§1)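 Male Sprague Dawley rats (6-10 weeks) were given 10 mg/kg by oral gavage (2 mg/mL in 1% CMC/0.5% Tween 80, 5 mL/kg). Tail-vein EDTA blood was drawn at 15 and 30 min and 1, 2, 4, 8, 12, 24, 48, 72 h. Plasma was quantified by LC/MS/MS after methanol precipitation. Parameters came from non-compartmental analysis.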

The target of data set [2] is Dual specificity tyrosine-phosphorylation-regulated kinase 1A (Homo sapiens) (UniProt Q13627). In words: Inhibition of DYRK1a at 10 uM. The procedure, abridged: (§2)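 Kinase panel run at Upstate (Dundee). Each compound was tested at 10 µM against each enzyme and reported as % inhibition.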
For data set [3], the target named is T1, MAP kinase-activated protein kinase 5 (Homo sapiens) (UniProt Q8IW41).
T1 sequence (whole entry): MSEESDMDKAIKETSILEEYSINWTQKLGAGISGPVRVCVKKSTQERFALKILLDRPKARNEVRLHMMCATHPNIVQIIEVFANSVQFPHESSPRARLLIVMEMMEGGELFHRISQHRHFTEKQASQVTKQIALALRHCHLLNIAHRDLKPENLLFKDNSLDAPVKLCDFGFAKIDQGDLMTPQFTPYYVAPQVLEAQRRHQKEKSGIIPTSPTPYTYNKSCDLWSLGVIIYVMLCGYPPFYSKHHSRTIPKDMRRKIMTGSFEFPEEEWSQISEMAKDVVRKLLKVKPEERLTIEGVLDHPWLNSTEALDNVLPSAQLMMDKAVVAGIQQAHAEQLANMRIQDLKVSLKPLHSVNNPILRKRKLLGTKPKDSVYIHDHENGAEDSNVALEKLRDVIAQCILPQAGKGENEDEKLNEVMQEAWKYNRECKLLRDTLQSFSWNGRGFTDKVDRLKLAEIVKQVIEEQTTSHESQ
The experiment in a line: Inhibition of PRAK at 10 uM. The procedure, abridged:
as §2

In data set [4] the target is AMP-activated protein kinase, AMPK (Homo sapiens) (UniProt P54646+O43741+P54619+Q9UGJ0+Q9Y478+Q13131+Q9UGI9). In words: Inhibition of AMPK at 10 uM. The class given is protein-complex assay. The procedure, abridged: as §2
The nature of data set [5]: Half life in rat at 1 mg/kg, iv. It is filed as ADME, organism-based. Further details: dose 1 mg/kg, route intravenous. The note with it: Sprague-Dawley, in vivo. Put shortly: (§3)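 Male Sprague Dawley rats (6-10 weeks), fed ad lib, dosed IV at 1 mg/kg (1 mg/mL in 10% DMSO/90% normal saline, 1 mL/kg). Tail-vein EDTA blood sampled 1, 5, 15, 30 min and 1, 2, 4, 8, 12, 24 h. Plasma analysed by LC/MS/MS after methanol protein precipitation, range 9 ng/mL to 20 µg/mL. Parameters derived by non-compartmental analysis.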

Data set [6] concerns the target Casein kinase II (Homo sapiens) (UniProt P67870+P68400+P19784). In words: Inhibition of CK2 at 10 uM. It is filed as protein-complex assay. The procedure, abridged:
as §2

In data set [7] the target is Glycogen synthase kinase-3 beta (Homo sapiens) (UniProt P49841). The experiment in a line: Inhibition of GSK3b at 10 uM. Put shortly:
as §2

Data set [8] concerns the target Ribosomal protein S6 kinase (P70S6K) (Homo sapiens) (UniProt Q9UBS0+P23443). In words: Inhibition of p70 S6K at 10 uM. The class given is protein-complex assay. The procedure, abridged:
as §2

Data set [9] in a line: Half life in rat at 10 mg/kg, po. To be noted: Sprague-Dawley, in vivo. Also noted: dose 10 mg/kg, route oral. It is filed as ADME, organism-based. The procedure, abridged:
as §1

Data set [10] deals with T2, Lymphokine-activated killer T-cell-originated protein kinase (Homo sapiens) (UniProt Q96KB5).
T2 sequence (whole entry): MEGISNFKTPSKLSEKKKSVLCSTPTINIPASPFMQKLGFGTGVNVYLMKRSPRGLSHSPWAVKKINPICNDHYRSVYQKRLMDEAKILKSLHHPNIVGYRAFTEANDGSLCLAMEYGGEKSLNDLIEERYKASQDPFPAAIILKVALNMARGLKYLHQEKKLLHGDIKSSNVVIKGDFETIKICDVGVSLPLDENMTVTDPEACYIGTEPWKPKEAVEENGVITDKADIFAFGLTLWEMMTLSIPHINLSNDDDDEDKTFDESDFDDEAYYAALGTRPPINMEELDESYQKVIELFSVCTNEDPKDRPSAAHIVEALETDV
In words: Inhibition of PBK at 10 uM. Put shortly: as §2

The target in data set [11] is Tyrosine-protein kinase Lck (Homo sapiens) (UniProt P06239). In words: Inhibition of LCK at 10 uM. The procedure, abridged: as §2
Data set [12] has as its system Rattus norvegicus. The experiment in a line: AUC in rat at 1 mg/kg, iv. The class given is ADME, organism-based, Sprague-Dawley, Plasma. Also noted: dose 1 mg/kg, route intravenous. The note with it: in vivo. The procedure, abridged:
as §3

In data set [13] the target is MAP kinase-activated protein kinase 2 (Homo sapiens) (UniProt P49137). In words: Inhibition of MAPKAP-K2 at 10 uM. The procedure, abridged:
as §2

In data set [14] the target is Cyclin-dependent kinase 2/cyclin A (Homo sapiens) (UniProt P24941+P20248+P78396). In words: Inhibition of CDK2/cyclin A at 10 uM. It is filed as protein-complex assay. The procedure, abridged: as §2
The target in data set [15] is T3, Serine/threonine-protein kinase Chk1 (Homo sapiens) (UniProt O14757).
T3 sequence (whole entry): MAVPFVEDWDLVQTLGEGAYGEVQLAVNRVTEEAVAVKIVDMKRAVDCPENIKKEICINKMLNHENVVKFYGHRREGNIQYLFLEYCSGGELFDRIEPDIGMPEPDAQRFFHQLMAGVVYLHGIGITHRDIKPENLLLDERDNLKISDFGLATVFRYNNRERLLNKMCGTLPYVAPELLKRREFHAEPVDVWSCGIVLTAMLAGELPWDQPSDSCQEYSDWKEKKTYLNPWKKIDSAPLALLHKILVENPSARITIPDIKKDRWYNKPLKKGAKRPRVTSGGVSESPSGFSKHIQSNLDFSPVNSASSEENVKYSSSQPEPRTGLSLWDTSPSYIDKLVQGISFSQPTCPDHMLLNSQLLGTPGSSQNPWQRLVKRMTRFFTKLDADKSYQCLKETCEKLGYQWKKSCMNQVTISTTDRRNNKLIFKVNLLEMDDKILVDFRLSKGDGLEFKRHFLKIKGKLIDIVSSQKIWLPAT
The experiment in a line: Inhibition of CHK1 at 10 uM. Put shortly: as §2

The target of data set [16] is RAC-alpha serine/threonine-protein kinase (Homo sapiens) (UniProt P31749). The experiment in a line: Inhibition of PKBa at 10 uM. Put shortly:
as §2

Data set [17] concerns the target Protein kinase C alpha type (Homo sapiens) (UniProt P17252). In words: Inhibition of PKCa at 10 uM. The procedure, abridged:
as §2

Data set [18] is described as follows: Clearance in presence of human hepatocytes. The class given is ADME, cell-based, Liver, Hepatocyte. Put shortly:
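Human hepatocytes (fresh or cryopreserved) diluted to 2 x 10⁶ viable cells/mL in supplemented Krebs-Henseleit buffer pH 7.3, mixed 1:1 with 2 µM compound working solution. Incubated at 37 °C, 5% CO₂, duplicates, one plate per timepoint. Quenched with labetalol internal standard and centrifuged; compound remaining measured by LC-MS/MS (ESI+, MRM).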

The target of data set [19] is Mitogen-activated protein kinase 8 (Homo sapiens) (UniProt P45983). The experiment in a line: Inhibition of JNK/SAPK1c at 10 uM. Put shortly:
as §2

Data set [20] in a line: Volume of distribution in rat. The class given is ADME, organism-based. To be noted: Sprague-Dawley, in vivo, read-out: Vdss. The procedure, abridged: (§4)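 Male Sprague Dawley rats (6-10 weeks) received IV 1 mg/kg (10% DMSO/90% saline) and PO 10 mg/kg (1% CMC/0.5% Tween 80). Serial tail-vein plasma was taken up to 24 h (IV) or 72 h (PO) and analysed by LC/MS/MS (9 ng/mL to 20 µg/mL). Parameters were calculated non-compartmentally.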

For data set [21], the target named is Mitogen-activated protein kinase 1 (Homo sapiens) (UniProt P28482). In words: Inhibition of MAPK2/ERK2 at 10 uM. The procedure, abridged:
as §2

The target in data set [22] is Mitogen-activated protein kinase 11 (Homo sapiens) (UniProt Q15759). In words: Inhibition of SAPK2b/p38--beta-2 at 10 uM. Put shortly:
as §2

Data set [23] has as its target cAMP-dependent protein kinase (PKA) (Homo sapiens) (UniProt P22694+P17612+P22612). In words: Inhibition of PKA at 10 uM. It is filed as protein assay. Put shortly: as §2
Data set [24] has as its target Mitogen-activated protein kinase 14 (Homo sapiens) (UniProt Q16539). In words: Inhibition of SAPK2a/p38 at 10 uM. The procedure, abridged:
as §2

Data set [25] in a line: Oral bioavailability in rat. The note with it: Sprague-Dawley, in vivo. It is filed as ADME, organism-based. Put shortly: as §4
Data set [26] can be described thus: Clearance in rat. The class given is ADME, organism-based. To be noted: Sprague-Dawley, in vivo. Put shortly:
as §4

In data set [27] the target is Ribosomal protein S6 kinase alpha-5 (Homo sapiens) (UniProt O75582). The experiment in a line: Inhibition of MSK1 at 10 uM. The procedure, abridged: as §2
The target of data set [28] is Rho-associated protein kinase 2 (Homo sapiens) (UniProt O75116). The experiment in a line: Inhibition of ROCK 2 at 10 uM. The procedure, abridged:
as §2

Data set [29] addresses Ribosomal protein S6 kinase alpha-1 (Homo sapiens) (UniProt Q15418). In words: Inhibition of MAPKAP-K1a at 10 uM. Put shortly:
as §2

Data set [30] relates to Malme-3M. In words: Inhibition of cellular viability of Malme-3M cells. The class given is functional, Homo sapiens.
For data set [31], the system named is Malme-3M. The experiment in a line: Inhibition of basal ERK phosphorylation in Malme-3M cells. It is filed as functional, Homo sapiens.

Structures are written as SMILES.

Chain of Tyrosine-protein kinase Lck (Homo sapiens) (P06239 2-509 limits assumed): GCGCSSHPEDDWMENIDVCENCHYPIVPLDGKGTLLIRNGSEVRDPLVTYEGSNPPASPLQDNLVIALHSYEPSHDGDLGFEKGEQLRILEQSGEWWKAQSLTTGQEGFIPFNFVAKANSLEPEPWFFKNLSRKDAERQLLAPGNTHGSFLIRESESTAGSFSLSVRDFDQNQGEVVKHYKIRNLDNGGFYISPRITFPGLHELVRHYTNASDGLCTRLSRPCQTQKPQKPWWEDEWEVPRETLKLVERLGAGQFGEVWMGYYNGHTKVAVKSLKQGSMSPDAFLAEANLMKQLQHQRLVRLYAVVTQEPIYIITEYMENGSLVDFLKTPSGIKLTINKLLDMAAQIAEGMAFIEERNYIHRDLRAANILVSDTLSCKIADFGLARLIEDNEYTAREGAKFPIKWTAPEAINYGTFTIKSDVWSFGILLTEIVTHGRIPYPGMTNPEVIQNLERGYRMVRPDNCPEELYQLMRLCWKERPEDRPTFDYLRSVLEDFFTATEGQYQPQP
Chain of Ribosomal protein S6 kinase alpha-5 (Homo sapiens) (O75582 whole entry, looked up): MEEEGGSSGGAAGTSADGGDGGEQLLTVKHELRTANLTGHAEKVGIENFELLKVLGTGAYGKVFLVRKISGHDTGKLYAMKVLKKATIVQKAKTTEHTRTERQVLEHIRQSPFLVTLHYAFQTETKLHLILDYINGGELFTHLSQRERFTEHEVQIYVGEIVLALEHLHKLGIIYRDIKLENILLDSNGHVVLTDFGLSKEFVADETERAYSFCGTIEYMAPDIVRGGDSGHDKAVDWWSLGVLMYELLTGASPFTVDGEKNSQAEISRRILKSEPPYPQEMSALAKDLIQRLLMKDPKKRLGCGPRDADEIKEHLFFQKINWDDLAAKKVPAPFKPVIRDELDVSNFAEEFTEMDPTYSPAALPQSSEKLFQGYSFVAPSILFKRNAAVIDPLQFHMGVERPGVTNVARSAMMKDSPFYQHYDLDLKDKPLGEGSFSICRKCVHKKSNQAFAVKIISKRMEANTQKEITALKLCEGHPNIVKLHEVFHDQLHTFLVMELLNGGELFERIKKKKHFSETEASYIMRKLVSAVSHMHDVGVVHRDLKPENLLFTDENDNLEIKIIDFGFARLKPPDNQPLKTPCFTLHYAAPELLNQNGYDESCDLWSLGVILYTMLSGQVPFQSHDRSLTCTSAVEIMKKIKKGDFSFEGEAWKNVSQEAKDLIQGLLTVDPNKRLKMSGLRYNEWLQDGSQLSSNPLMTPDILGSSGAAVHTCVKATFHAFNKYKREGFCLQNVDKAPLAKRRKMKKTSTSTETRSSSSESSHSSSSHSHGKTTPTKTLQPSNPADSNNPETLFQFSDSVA
Chain of Mitogen-activated protein kinase 14 (Homo sapiens) (Q16539 whole entry): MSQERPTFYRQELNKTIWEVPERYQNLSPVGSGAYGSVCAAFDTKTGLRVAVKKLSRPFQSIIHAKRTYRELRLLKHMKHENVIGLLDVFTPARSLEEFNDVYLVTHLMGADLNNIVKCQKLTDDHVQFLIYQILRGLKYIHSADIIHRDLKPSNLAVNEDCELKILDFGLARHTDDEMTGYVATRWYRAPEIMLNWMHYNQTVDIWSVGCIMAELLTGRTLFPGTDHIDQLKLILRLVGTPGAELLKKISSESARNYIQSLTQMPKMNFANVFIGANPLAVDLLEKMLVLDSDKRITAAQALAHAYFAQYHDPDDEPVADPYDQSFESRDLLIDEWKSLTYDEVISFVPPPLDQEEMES
Chain of Mitogen-activated protein kinase 8 (Homo sapiens) (P45983 whole entry): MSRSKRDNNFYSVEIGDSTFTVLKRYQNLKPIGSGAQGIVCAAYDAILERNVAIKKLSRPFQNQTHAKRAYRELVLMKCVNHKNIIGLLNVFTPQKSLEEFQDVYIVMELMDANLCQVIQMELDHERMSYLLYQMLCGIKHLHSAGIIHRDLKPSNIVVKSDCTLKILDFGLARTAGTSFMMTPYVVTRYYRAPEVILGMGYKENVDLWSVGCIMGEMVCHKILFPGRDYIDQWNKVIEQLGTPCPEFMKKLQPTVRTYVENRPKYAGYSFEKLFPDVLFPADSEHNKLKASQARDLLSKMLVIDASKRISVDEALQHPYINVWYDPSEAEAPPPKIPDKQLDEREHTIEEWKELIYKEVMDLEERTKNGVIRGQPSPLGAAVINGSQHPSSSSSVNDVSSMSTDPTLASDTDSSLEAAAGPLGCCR
Chain of Rho-associated protein kinase 2 (Homo sapiens) (O75116 whole entry, looked up): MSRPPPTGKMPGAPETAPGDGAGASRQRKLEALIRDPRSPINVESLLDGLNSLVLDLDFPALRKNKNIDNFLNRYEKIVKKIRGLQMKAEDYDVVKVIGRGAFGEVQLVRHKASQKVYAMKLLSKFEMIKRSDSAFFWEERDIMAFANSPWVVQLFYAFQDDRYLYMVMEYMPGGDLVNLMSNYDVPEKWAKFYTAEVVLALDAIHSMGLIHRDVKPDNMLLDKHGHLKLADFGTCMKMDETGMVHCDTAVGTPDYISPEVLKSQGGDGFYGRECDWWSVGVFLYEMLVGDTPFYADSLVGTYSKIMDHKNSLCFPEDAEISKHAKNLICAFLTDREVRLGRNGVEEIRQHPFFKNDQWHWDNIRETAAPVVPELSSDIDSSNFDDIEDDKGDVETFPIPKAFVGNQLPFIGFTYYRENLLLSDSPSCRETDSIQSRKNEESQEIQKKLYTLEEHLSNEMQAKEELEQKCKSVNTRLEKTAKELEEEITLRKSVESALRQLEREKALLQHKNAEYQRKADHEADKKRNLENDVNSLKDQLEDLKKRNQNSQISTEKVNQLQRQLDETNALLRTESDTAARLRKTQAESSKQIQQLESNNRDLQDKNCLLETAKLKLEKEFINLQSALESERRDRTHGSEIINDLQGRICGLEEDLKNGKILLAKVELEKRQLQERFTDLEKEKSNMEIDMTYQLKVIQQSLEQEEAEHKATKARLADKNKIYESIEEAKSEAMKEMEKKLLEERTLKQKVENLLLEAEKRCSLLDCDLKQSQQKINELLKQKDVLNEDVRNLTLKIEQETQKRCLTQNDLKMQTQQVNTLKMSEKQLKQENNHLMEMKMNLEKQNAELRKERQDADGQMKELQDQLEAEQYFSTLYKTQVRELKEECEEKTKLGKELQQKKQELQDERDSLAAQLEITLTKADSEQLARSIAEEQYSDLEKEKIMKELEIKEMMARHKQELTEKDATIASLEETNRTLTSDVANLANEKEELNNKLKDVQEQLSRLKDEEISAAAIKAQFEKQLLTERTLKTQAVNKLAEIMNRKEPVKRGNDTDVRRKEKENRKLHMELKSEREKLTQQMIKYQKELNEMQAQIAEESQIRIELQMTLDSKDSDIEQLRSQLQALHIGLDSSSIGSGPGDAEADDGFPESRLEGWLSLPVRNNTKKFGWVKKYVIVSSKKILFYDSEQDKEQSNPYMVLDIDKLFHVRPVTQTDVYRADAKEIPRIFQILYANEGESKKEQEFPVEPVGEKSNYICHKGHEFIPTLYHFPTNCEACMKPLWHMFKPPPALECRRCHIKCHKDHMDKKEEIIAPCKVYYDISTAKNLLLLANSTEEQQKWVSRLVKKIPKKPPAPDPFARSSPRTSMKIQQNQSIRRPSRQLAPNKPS
Chain of Mitogen-activated protein kinase 1 (Homo sapiens) (P28482 whole entry): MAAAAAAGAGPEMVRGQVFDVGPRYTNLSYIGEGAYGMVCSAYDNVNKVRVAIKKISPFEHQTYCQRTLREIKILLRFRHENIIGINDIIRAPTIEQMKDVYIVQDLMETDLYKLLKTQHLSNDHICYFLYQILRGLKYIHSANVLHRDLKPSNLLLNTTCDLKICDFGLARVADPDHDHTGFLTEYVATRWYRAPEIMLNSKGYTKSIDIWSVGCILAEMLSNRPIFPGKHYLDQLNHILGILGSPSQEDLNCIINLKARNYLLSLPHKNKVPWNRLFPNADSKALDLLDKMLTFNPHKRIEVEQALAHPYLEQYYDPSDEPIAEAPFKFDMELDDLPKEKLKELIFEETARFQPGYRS
Chain of Glycogen synthase kinase-3 beta (Homo sapiens) (P49841 whole entry, looked up): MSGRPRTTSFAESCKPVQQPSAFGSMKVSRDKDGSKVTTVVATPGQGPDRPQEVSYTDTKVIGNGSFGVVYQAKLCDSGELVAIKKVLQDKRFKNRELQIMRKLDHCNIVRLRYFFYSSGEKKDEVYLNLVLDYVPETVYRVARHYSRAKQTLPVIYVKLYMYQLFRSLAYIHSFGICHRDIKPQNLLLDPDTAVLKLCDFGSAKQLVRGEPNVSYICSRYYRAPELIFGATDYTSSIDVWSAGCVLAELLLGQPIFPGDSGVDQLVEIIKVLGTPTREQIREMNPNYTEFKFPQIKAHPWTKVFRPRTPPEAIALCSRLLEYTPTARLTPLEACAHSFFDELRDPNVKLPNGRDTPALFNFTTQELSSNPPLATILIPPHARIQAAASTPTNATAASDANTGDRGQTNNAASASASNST

As a reminder, the AUC is concentration integrated over time. A high value points to more exposure. For orientation: inhibition means the change of the read-out against control, counted positive when it falls. What is called half-life is how long it takes for the measured level to halve. Low readings indicate rapid decline, high ones slow decline. A word on the bioavailability: it is the share of a dose that reaches the circulation, judged against a reference dose that is usually intravenous. A word on the clearance: it is a measure of how efficiently the substance is removed, as volume per time. Turning to `CCONC(=O)c1cn(C)c(=O)c(F)c1Nc1ccc(Br)cc1F`, the area under the curve (AUC) in the data set on Rattus norvegicus [1] stood at 138000 ng·h/mL; in the data set on Rattus norvegicus [12], 24100 ng·h/mL. For the same molecule, the inhibition stood at 12% in data set [2]; 18% in data set [3]; 8% in data set [4]; 4% in data set [6]; 21% in data set [7]; 13% in data set [8]. Also, the inhibition in data set [10] was -1%; in data set [11] it was 19%; in data set [13], 15%; in [14] it was 25%; in data set [15] it was 13%; in data set [16] it was 6%. Also, the inhibition is 6% in data set [17]; 15% in data set [19]; 7% in data set [21]; 9% in data set [22]; 14% in [23]; 10% in [24]. The inhibition in [27] was 7%; in [28], 4%; in data set [29], 6%. For the same molecule, the half-life in data set [5] is 6 h; in [9] it was 12 h. The CLhep predicted in data set [18] is 2 mL/min/kg. Further, in data set [20], the Vd is 0.4 L/kg. The bioavailability in data set [25] is 58%. This molecule also gave a clearance in data set [26] of 0.7 mL/min/kg.
Turning to `Cn1cc(C(=O)NOCC2CC2)c(Nc2ccc(Br)cc2F)cc1=O`, the values for the Activity in the data set with Malme-3M [30] and with Malme-3M [31] were 165 nM and 26 nM, respectively.
On to `O=C(NOCCO)c1cnc(Cl)c(Cl)c1Nc1ccc(Br)cc1F`, for which the Activity was more than 5000 nM with Malme-3M [30] and more than 10000 nM with Malme-3M [31].
For `CONC(=O)c1cn(C)c(=O)c(F)c1Nc1ccc(Br)cc1F`, the Activity in the data set with Malme-3M [30] came to 145 nM; in the data set on Malme-3M [31] it was 22 nM.
For the molecule `Cn1cc(C(=O)NO)c(Nc2ccc(Br)cc2F)c(F)c1=O`, the Activity is 860 nM in the data set with Malme-3M [30] and 18 nM with Malme-3M [31].
As to `Cn1cc(C(=O)O)c(Nc2ccc(Br)cc2F)c(F)c1=O`, the Activity in the data set with Malme-3M [30] was more than 5000 nM; with Malme-3M [31], more than 10000 nM.
Turning to `Cn1cc(C(=O)NOCC2CC2)c(Nc2ccc(Br)cc2F)c(F)c1=O`, the values for the Activity in the data set with Malme-3M [30] and in the data set on Malme-3M [31] were 22 nM and 3.4 nM, respectively.
Consider `Cn1cc(C(=O)NOCC2CC2)c(Nc2ccc(Br)cc2F)c(Cl)c1=O`, for which the results for the Activity in the data set with Malme-3M [30] and in the data set with Malme-3M [31] were 195 nM and 27 nM, respectively.
